Source: ChEMBL document CHEMBL1156240, “Papyriferic acid derivatives as reversal agents of multidrug resistance in cancer cells” (Bioorg Med Chem, 2010)
pIC50: −log10 of the molar value.

Key:
KB-C2 [1] = assay: Inhibition of P-gp-mediated multidrug-resistance in human KB-C2 cells assessed as increase in colchicine-induced cytotoxicity at 5 ug/ml after 48 hrs by MTT assay; type: cell-based
KB-C2 [2] = assay: Inhibition of P-gp-mediated multidrug-resistance in human KB-C2 cells assessed as increase in colchicine-induced cytotoxicity at 1 ug/ml after 48 hrs by MTT assay; type: cell-based
[3] = Cytotoxicity against human multidrug-resistant KB-C2 cells after 48 hrs by MTT assay; type: functional, cell-based; settings: KB-C2, 48 h
Procedure, shortened: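 Seeded 5 × 10³ cells/well, preincubated 24 h, then compounds at 2, 10, 50, 100 µg/mL in medium (0.5% DMSO final) for 48 h. MTT 0.5 mg/mL for 4 h, formazan dissolved in DMSO, OD 540 nm; IC50 relative to vehicle controls.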

KB = assay: Cytotoxicity against human KB cells after 48 hrs by MTT assay; type: functional, cell-based

CC(=O)O[C@@H]1C[C@@H]2[C@@]3(C)CC[C@@H](OC(=O)CC(=O)N4CCOCC4)C(C)(C)[C@@H]3CC[C@@]2(C)[C@]2(C)CC[C@H]([C@]3(C)CC[C@H](C(C)(C)O)O3)[C@@H]12
fold change (FC) (KB-C2 [1]): 185 | fold change (FC) (KB-C2 [2]): 17.4 | pIC50 [3]: 4.56 | pIC50 (KB): 4.51

CNC(=O)CC(=O)O[C@@H]1CC[C@]2(C)[C@H]3C[C@@H](OC(C)=O)[C@@H]4[C@@H]([C@]5(C)CC[C@H](C(C)(C)O)O5)CC[C@@]4(C)[C@]3(C)CC[C@H]2C1(C)C
fold change (FC) (KB-C2 [1]): 74.4 | fold change (FC) (KB-C2 [2]): 4.7 | pIC50 [3]: 4.37 | pIC50 (KB): 4.39

COC(=O)CC(=O)O[C@@H]1CC[C@]2(C)[C@H]3C[C@@H](OC(C)=O)[C@@H]4[C@@H]([C@]5(C)CC[C@H](C(C)(C)O)O5)CC[C@@]4(C)[C@]3(C)CC[C@H]2C1(C)C [METHYL PAPYRIFERATE]
fold change (FC) (KB-C2 [1]): 51.6 | fold change (FC) (KB-C2 [2]): 1.5 | pIC50 [3]: 4.49 | pIC50 (KB): 4.57

CC(=O)O[C@@H]1C[C@@H]2[C@@]3(C)CC[C@@H](OC(=O)CC(N)=O)C(C)(C)[C@@H]3CC[C@@]2(C)[C@]2(C)CC[C@H]([C@]3(C)CC[C@H](C(C)(C)O)O3)[C@@H]12
fold change (FC) (KB-C2 [1]): 49.3 | fold change (FC) (KB-C2 [2]): 2.1 | pIC50 [3]: 4.36 | pIC50 (KB): 4.41

CC(=O)O[C@@H]1C[C@@H]2[C@@]3(C)CC[C@@H](OC(=O)CC(=O)Nc4ccccc4)C(C)(C)[C@@H]3CC[C@@]2(C)[C@]2(C)CC[C@H]([C@]3(C)CC[C@H](C(C)(C)OC(=O)C(=O)Nc4ccccc4)O3)[C@@H]12
pIC50 [3]: < 4.00 | pIC50 (KB): < 4.00

CC(=O)O[C@@H]1C[C@@H]2[C@@]3(C)CC[C@@H](OC(=O)CC(=O)N(C)C)C(C)(C)[C@@H]3CC[C@@]2(C)[C@]2(C)CC[C@H]([C@]3(C)CC[C@H](C(C)(C)O)O3)[C@@H]12
fold change (FC) (KB-C2 [1]): 87.5 | fold change (FC) (KB-C2 [2]): 2.4 | pIC50 [3]: 4.55 | pIC50 (KB): 4.60

CCCCCCCCCNC(=O)CC(=O)O[C@@H]1CC[C@]2(C)[C@H]3C[C@@H](OC(C)=O)[C@@H]4[C@@H]([C@]5(C)CC[C@H](C(C)(C)OC(=O)C(=O)NCCCCCCCCC)O5)CC[C@@]4(C)[C@]3(C)CC[C@H]2C1(C)C
pIC50 [3]: < 4.00 | pIC50 (KB): < 4.00

CCCCCCOC(=O)CC(=O)O[C@@H]1CC[C@]2(C)[C@H]3CC[C@@H]4[C@@H]([C@]5(C)CC[C@H](C(C)(C)O)O5)CC[C@@]4(C)[C@]3(C)CC[C@H]2C1(C)C
pIC50 [3]: < 4.00 | pIC50 (KB): < 4.00

COc1ccc(OC)c(NC(=O)CC(=O)O[C@@H]2CC[C@]3(C)[C@H]4C[C@@H](OC(C)=O)[C@@H]5[C@@H]([C@]6(C)CC[C@H](C(C)(C)OC(=O)C(=O)Nc7cc(OC)ccc7OC)O6)CC[C@@]5(C)[C@]4(C)CC[C@H]3C2(C)C)c1
pIC50 [3]: < 4.00 | pIC50 (KB): < 4.00

CCCOC(=O)CC(=O)O[C@@H]1CC[C@]2(C)[C@H]3CC[C@@H]4[C@@H]([C@]5(C)CC[C@H](C(C)(C)O)O5)CC[C@@]4(C)[C@]3(C)CC[C@H]2C1(C)C
pIC50 [3]: < 4.00 | pIC50 (KB): 4.22

CC(=O)O[C@@H]1C[C@@H]2[C@@]3(C)CC[C@@H](OC(=O)CC(=O)OCc4ccccc4)C(C)(C)[C@@H]3CC[C@@]2(C)[C@]2(C)CC[C@H]([C@]3(C)CC[C@H](C(C)(C)O)O3)[C@@H]12
pIC50 [3]: < 4.00 | pIC50 (KB): 4.36

CC(=O)O[C@@H]1C[C@@H]2[C@@]3(C)CC[C@@H](OC(=O)CC(=O)NC(C)(C)C)C(C)(C)[C@@H]3CC[C@@]2(C)[C@]2(C)CC[C@H]([C@]3(C)CC[C@H](C(C)(C)O)O3)[C@@H]12
fold change (FC) (KB-C2 [1]): 9.8 | fold change (FC) (KB-C2 [2]): 1.1 | pIC50 [3]: 4.32 | pIC50 (KB): 4.39

COC(=O)CC(=O)O[C@@H]1CC[C@]2(C)[C@H]3CC[C@@H]4[C@@H]([C@]5(C)CC[C@H](C(C)(C)O)O5)CC[C@@]4(C)[C@]3(C)CC[C@H]2C1(C)C
fold change (FC) (KB-C2 [1]): 14.8 | fold change (FC) (KB-C2 [2]): 1.1 | pIC50 [3]: 4.25 | pIC50 (KB): 4.34

CCCCOC(=O)CC(=O)O[C@@H]1CC[C@]2(C)[C@H]3CC[C@@H]4[C@@H]([C@]5(C)CC[C@H](C(C)(C)O)O5)CC[C@@]4(C)[C@]3(C)CC[C@H]2C1(C)C
pIC50 [3]: < 4.00 | pIC50 (KB): < 4.00

CCOC(=O)CC(=O)O[C@@H]1CC[C@]2(C)[C@H]3CC[C@@H]4[C@@H]([C@]5(C)CC[C@H](C(C)(C)O)O5)CC[C@@]4(C)[C@]3(C)CC[C@H]2C1(C)C
pIC50 [3]: < 4.00 | pIC50 (KB): < 4.00

COc1cccc2c1C(=O)c1c(O)c3c(c(O)c1C2=O)C[C@@](O)(C(C)=O)C[C@@H]3O[C@H]1C[C@H](N)[C@H](O)[C@H](C)O1 [DAUNORUBICIN]
pIC50 [3]: 4.79 | pIC50 (KB): 6.19

CCNC(=O)CC(=O)O[C@@H]1CC[C@]2(C)[C@H]3C[C@@H](OC(C)=O)[C@@H]4[C@@H]([C@]5(C)CC[C@H](C(C)(C)O)O5)CC[C@@]4(C)[C@]3(C)CC[C@H]2C1(C)C
fold change (FC) (KB-C2 [1]): 53.9 | fold change (FC) (KB-C2 [2]): 2.6 | pIC50 [3]: 4.36 | pIC50 (KB): 4.40

CCCCCNC(=O)CC(=O)O[C@@H]1CC[C@]2(C)[C@H]3C[C@@H](OC(C)=O)[C@@H]4[C@@H]([C@]5(C)CC[C@H](C(C)(C)O)O5)CC[C@@]4(C)[C@]3(C)CC[C@H]2C1(C)C
pIC50 [3]: 4.42 | pIC50 (KB): 4.42

CCCCOC(=O)CC(=O)O[C@@H]1CC[C@]2(C)[C@H]3C[C@@H](OC(C)=O)[C@@H]4[C@@H]([C@]5(C)CC[C@H](C(C)(C)O)O5)CC[C@@]4(C)[C@]3(C)CC[C@H]2C1(C)C
pIC50 [3]: < 4.00 | pIC50 (KB): 4.39

CC(=O)O[C@@H]1C[C@@H]2[C@@]3(C)CC[C@@H](OC(=O)CC(=O)NCc4ccccc4)C(C)(C)[C@@H]3CC[C@@]2(C)[C@]2(C)CC[C@H]([C@]3(C)CC[C@H](C(C)(C)O)O3)[C@@H]12
pIC50 [3]: 4.48 | pIC50 (KB): 4.50

C=CCOC(=O)CC(=O)O[C@@H]1CC[C@]2(C)[C@H]3C[C@@H](OC(C)=O)[C@@H]4[C@@H]([C@]5(C)CC[C@H](C(C)(C)O)O5)CC[C@@]4(C)[C@]3(C)CC[C@H]2C1(C)C
pIC50 [3]: 4.32 | pIC50 (KB): 4.46

CC(=O)O[C@@H]1C[C@@H]2[C@@]3(C)CC[C@@H](OC(=O)CC(=O)NC(C)(C)C)C(C)(C)[C@@H]3CC[C@@]2(C)[C@]2(C)CC[C@H]([C@]3(C)CC[C@H](C(C)(C)OC(=O)C(=O)NC(C)(C)C)O3)[C@@H]12
pIC50 [3]: < 4.00 | pIC50 (KB): < 4.00

CCCCCCCCOC(=O)CC(=O)O[C@@H]1CC[C@]2(C)[C@H]3C[C@@H](OC(C)=O)[C@@H]4[C@@H]([C@]5(C)CC[C@H](C(C)(C)O)O5)CC[C@@]4(C)[C@]3(C)CC[C@H]2C1(C)C
pIC50 [3]: < 4.00 | pIC50 (KB): < 4.00

CCCCCOC(=O)CC(=O)O[C@@H]1CC[C@]2(C)[C@H]3CC[C@@H]4[C@@H]([C@]5(C)CC[C@H](C(C)(C)O)O5)CC[C@@]4(C)[C@]3(C)CC[C@H]2C1(C)C
pIC50 [3]: < 4.00 | pIC50 (KB): < 4.00

CCCNC(=O)CC(=O)O[C@@H]1CC[C@]2(C)[C@H]3C[C@@H](OC(C)=O)[C@@H]4[C@@H]([C@]5(C)CC[C@H](C(C)(C)OC(=O)C(=O)NCCC)O5)CC[C@@]4(C)[C@]3(C)CC[C@H]2C1(C)C
fold change (FC) (KB-C2 [1]): 68.8 | fold change (FC) (KB-C2 [2]): 1.2 | pIC50 [3]: 4.58 | pIC50 (KB): 4.61

CCCCCCOC(=O)CC(=O)O[C@@H]1CC[C@]2(C)[C@H]3C[C@@H](OC(C)=O)[C@@H]4[C@@H]([C@]5(C)CC[C@H](C(C)(C)O)O5)CC[C@@]4(C)[C@]3(C)CC[C@H]2C1(C)C
pIC50 [3]: < 4.00 | pIC50 (KB): 4.15

CCCCCOC(=O)CC(=O)O[C@@H]1CC[C@]2(C)[C@H]3C[C@@H](OC(C)=O)[C@@H]4[C@@H]([C@]5(C)CC[C@H](C(C)(C)O)O5)CC[C@@]4(C)[C@]3(C)CC[C@H]2C1(C)C
pIC50 [3]: < 4.00 | pIC50 (KB): 4.34

CCCCCCCOC(=O)CC(=O)O[C@@H]1CC[C@]2(C)[C@H]3C[C@@H](OC(C)=O)[C@@H]4[C@@H]([C@]5(C)CC[C@H](C(C)(C)O)O5)CC[C@@]4(C)[C@]3(C)CC[C@H]2C1(C)C
pIC50 [3]: < 4.00 | pIC50 (KB): < 4.00

COc1ccc(OC)c(NC(=O)CC(=O)O[C@@H]2CC[C@]3(C)[C@H]4C[C@@H](OC(C)=O)[C@@H]5[C@@H]([C@]6(C)CC[C@H](C(C)(C)O)O6)CC[C@@]5(C)[C@]4(C)CC[C@H]3C2(C)C)c1
pIC50 [3]: < 4.00 | pIC50 (KB): < 4.00

CCCCCCCCCNC(=O)CC(=O)O[C@@H]1CC[C@]2(C)[C@H]3C[C@@H](OC(C)=O)[C@@H]4[C@@H]([C@]5(C)CC[C@H](C(C)(C)O)O5)CC[C@@]4(C)[C@]3(C)CC[C@H]2C1(C)C
pIC50 [3]: < 4.00 | pIC50 (KB): 4.37
